SUMO1-SIM PPI = modulators of SUMO1 protein-protein interactions, primary screen, biochemical, uHTS | Small ubiquitin-related modifier 1 (Homo sapiens), P63165 | 0.33% of 360,000 active | SUMO1 binding to a labelled peptide, TR-FRET, 1 h | inhibition, % at 20 µM; in the data active = inhibition above about 37%
Target sequence (P63165 whole entry, looked up): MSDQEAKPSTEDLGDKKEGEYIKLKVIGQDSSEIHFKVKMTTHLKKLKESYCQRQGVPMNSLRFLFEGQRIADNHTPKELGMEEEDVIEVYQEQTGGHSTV
LMPTP inh = LMPTP phosphatase inhibitors, primary screen, biochemical, fluorescence intensity, uHTS. recombinant LMPTP-A, OMFP fluorogenic substrate. inhibition, % at 20 µM. 0.22% of 360,000 active. AID 651560, 2012;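 active = compounds that cut the enzyme signal by at least half of the control window in the single-dose screen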;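 note: plate controls were DMSO wells with enzyme plus substrate for no effect and substrate without enzyme for full effect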
Target sequence (P24666 whole entry, looked up): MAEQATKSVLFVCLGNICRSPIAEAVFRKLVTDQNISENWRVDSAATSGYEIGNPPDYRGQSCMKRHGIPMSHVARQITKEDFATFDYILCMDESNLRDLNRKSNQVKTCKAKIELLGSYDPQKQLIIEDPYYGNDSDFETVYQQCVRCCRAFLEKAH
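Assay system: LMPTP-A enzyme. Input: 0.625 nM LMPTP-A final. Probe or stimulus: 400 µM OMFP. Compound dosing: single 20 µM dose. Schedule: 50 min dark incubation at room temperature. Detection: fluorescence intensity of OMFP turnover product. Read-out: percent inhibition versus substrate-only and uninhibited controls. Benchmarks: no-enzyme low control, uninhibited high control.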
STEP block = STEP phosphatase inhibitors, primary screen, biochemical, fluorescence intensity, uHTS. inhibition, % at 20 µM. 0.25% of 360,000 active. Tyrosine-protein phosphatase non-receptor type 5 (Homo sapiens), P54829. recombinant STEP, OMFP fluorogenic substrate;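 active = inhibition at 20 µM, scaled per plate between control wells, above about 37%, limit read from the data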;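 note: 0% = DMSO with enzyme and substrate and 100% = substrate only without enzyme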
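Material: STEP (striatal-enriched tyrosine phosphatase) enzyme, cell-free; Compound dosing: 20 µM single dose in 1% DMSO; Technique: fluorescence read at 480 nm ex / 540 nm em; Times: reaction 20 min, ambient temperature; Medium: 50 mM Bis-Tris pH 6.0 with 2.5 mM DTT and 0.005% Tween 20; Also added: OMFP at 25 µM.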
Scp1 inh = Scp-1 phosphatase inhibitors, primary screen, biochemical, colorimetric, uHTS. Carboxy-terminal domain RNA polymerase II polypeptide A small phosphatase 1 (Homo …. 0.88% of 340,000 active. AID 493091, 2011. inhibition, % at 20 µM. Recombinant Scp1, phosphopeptide, malachite green phosphate absorbance;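 active = inhibition above about 50% at 20 µM, limit read from the data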;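 note: plate controls were DMSO wells with enzyme for no effect and wells lacking enzyme for full effect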
Target sequence (Q9GZU7 76-261 limits assumed): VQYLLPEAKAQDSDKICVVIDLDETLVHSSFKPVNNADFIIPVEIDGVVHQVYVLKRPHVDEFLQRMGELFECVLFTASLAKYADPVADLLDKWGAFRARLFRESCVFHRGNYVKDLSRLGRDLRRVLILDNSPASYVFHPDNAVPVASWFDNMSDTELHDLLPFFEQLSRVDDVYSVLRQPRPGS
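Test system: SCP-1 phosphatase catalytic domain, residues 76-261 | Compound dosing: One concentration, 20 µM, with 1.0% DMSO | Schedule: 45 min room-temperature reaction, 5 min colour, 30 min stabiliser | Detection: Absorbance at 630 nm | Read-out basis: % inhibition of SCP-1 phosphate liberation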
NadD inh = inhibitors of S. aureus NadD, primary screen, biochemical, colorimetric, uHTS | purified NadD enzyme, colorimetric absorbance read-out | inhibition, % at 20 µM | 0.78% of 360,000 active | AID 602399, 2012; in the data active = inhibition above about 26%
DNMT1 inh = human DNMT1 methyltransferase inhibitors, primary screen, biochemical, molecular beacon, fluorescence, HinP1I cleavage, uHTS; DNA (cytosine-5)-methyltransferase 1 (Homo sapiens), P26358; inhibition (reported as % activation of signal), % at 10 µM; 0.83% of 360,000 active; AID 588458, 2011; in the data active = inhibition above about 50%
NadD inh conf = inhibitors of S. aureus NadD, confirmation, biochemical, colorimetric, single concentration; shares compounds with NadD inh; purified S. aureus NadD, colorimetric enzyme assay; inhibition, % at 20 µM; 13% of 2,000 active; AID 624309, 2012; in the data active = inhibition mostly above about 42%, no sharp cut-off; inactive = mostly below about 42%
Active calls of the source: *; . = no result shown. Shown are actives, neighbours in structure and some others; about 2.4% of the full set was active somewhere.

SMILES | SUMO1-SIM PPI | LMPTP inh | STEP block | Scp1 inh | NadD inh | DNMT1 inh | NadD inh conf
Cc1ccc(-c2cccc(C3CC=CC4C3C(=O)N(Cc3ccccc3)C4c3ccc4ccccc4c3)c2)cc1 (stereo unspecified) | -3 | 1 | 5 | 0 | 34* | 15 | 4
Cc1c(Br)c([N+](=O)[O-])nn1CC(=O)NCCc1c[nH]c2ccccc12 | -15 | 1 | -1 | -9 | -3 | 0 | .
Cc1cccc(C=CC(=O)c2ccccc2)c1 | -1 | 2 | 1 | -5 | -5 | 4 | .
CC(C)C[C@@H](CN1CCCC1CN1C(=S)NC[C@@H]1Cc1ccccc1)N1C[C@H](Cc2ccc(O)cc2)N(CC2CCCCC2)C1=S (stereo partly specified) | 1 | 1 | . | . | 29 | . | .
CC(=O)c1cccc(NC(=O)CN2CCc3cc4c(cc3C2)OCCCO4)c1 | -7 | 1 | -3 | 1 | 5 | -28 | .
O=C(Nc1ccc(F)c(Cl)c1)C1Cc2c(-c3ccc4c(c3)OCO4)ccnc2O1 (stereo unspecified) | 4 | 2 | 0 | . | 5 | 48 | .
Cc1cc(NC(=O)CSc2nc3c(sc4ccccc43)c(=O)n2CCc2ccccc2)n[nH]1 | 2 | 2 | -4 | -2 | 34* | 44 | 2
Cc1cccc(C)c1-n1nnnc1C(c1ccnc2ccccc12)N(Cc1ccccc1)Cc1ccccc1 (stereo unspecified) | -2 | 6 | . | . | 32* | . | 28
O=C(N/N=C/c1cc([N+](=O)[O-])ccc1Cl)c1cc(-c2ccccc2)nc2ccccc12 | 6 | -1 | -2 | -7 | 36* | 7 | -1
COc1cccc(CN(C)CCCn2ccc(NC(=O)OCc3ccccc3)nc2=O)c1 | -1 | -2 | -2 | -14 | 1 | 0 | .
Cc1cc2nc(-c3ccc(F)cc3)c(Cc3cccc(Cl)c3)n2c(C)c1Br | 16 | 2 | . | . | 69* | . | 29
COc1cc(/C=C/C(=O)c2ccc(NS(=O)(=O)c3ccc(C)cc3)cc2)cc(OC)c1O | -4 | 3 | -4 | -10 | 32* | -22 | 46
c1ccc(CN(Cc2ccccc2)C(c2ccnc3ccccc23)c2nnnn2-c2ccc3c(c2)OCCO3)cc1 (stereo unspecified) | -1 | 4 | . | . | 40* | . | 35
CCOc1cc2c(C#N)c(N3CCOCC3)nc(N)c2c(N)n1 | 12 | 9 | 1 | 12 | 4 | 18 | .
Cc1ccc(F)c(C2C3C=CCC(c4cccc(-c5ccc(N(C)C)cc5)c4)C3C(=O)N2Cc2ccccc2)c1 (stereo unspecified) | -5 | 6 | 4 | 5 | 43* | -27 | 18
CC(C)c1ccc(/C=N/NC(=O)C2CCCC2)cc1 | -9 | 0 | -1 | -13 | -1 | 3 | .
COc1cccc(/C=C/C(=C2/C(=O)N(c3ccccc3)N=C2C)c2ccc(C)cc2)c1OC | 2 | 1 | 3 | -2 | -4 | 2 | .
CCOc1cc(/C=C2\N=C(SCC)SC2=O)cc([N+](=O)[O-])c1OC(C)=O | 7 | 5 | 11 | 0 | 30* | 1 | 3
Cc1ccc(CS/C(Nc2ccccc2C)=C(\C#N)C(N)=O)c(C)c1 | 0 | 1 | -2 | -8 | -2 | -5 | .
Cc1ccc(/C=C(\CCC(=O)O)c2nc3ccccc3s2)cc1[N+](=O)[O-] | -9 | 0 | 3 | -9 | 6 | 0 | .

Screening results (PubChem)
